Common to all, as to format: functional, cell-based
In assay [1] the test system is MES-SA. Nature of the assay: Cytotoxicity against human MES-SA cells transfected with mCherry fluorescent protein assessed as inhibition of cell proliferation incubated for 72 hrs by fluorescent assay. The conditions noted are these: Homo sapiens, MES-SA, 72 h. The procedure, abridged: (§1)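 MES-SA and MES-SA/Dx5 cells were made to stably express mCherry by lentiviral transduction. Cells were seeded at 5000 (96-well) or 2500 (384-well) per well, allowed to attach 24 h, then treated with compound dilutions for 72 h. Viability was read as fluorescence, excitation 585 nm, emission 610 nm.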

In assay [2] the test system is MES-SA/Dx5. Briefly: Cytotoxicity against human MES-SA/DX5 cells transfected with mCherry fluorescent protein assessed as inhibition of cell proliferation incubated for 72 hrs by fluorescent assay. As to conditions: Homo sapiens, MES-SA/Dx5, 72 h. The procedure, abridged: as §1
The test system of assay [3] is MES-SA. Briefly: Cytotoxicity against human MES-SA cells assessed as inhibition of cell proliferation incubated for 72 hrs by MTT assay. The method in brief: (§2)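 Cells were seeded (10000/well for A2780, 5000/well for MES-SA/Dx5 and KB-3-1/V1) and left to attach 12 h, then exposed to compound for 72 h. Medium was removed, and MTT (0.83 mg/mL) was added for 1 h at 37 °C. Cells were lysed in DMSO and absorbance read at 540 nm. Signal was corrected for unstained lysate background, normalized to untreated cells, and IC50 taken from a sigmoidal dose-response fit.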

Assay [4] has as its system MES-SA/Dx5. Nature of the assay: Cytotoxicity against human MES-SA/DX5 cells assessed as inhibition of cell proliferation incubated for 72 hrs by MTT assay. The conditions noted are these: MES-SA/Dx5, 72 h. The method in brief: as §2
A further assay concerns KB 3-1. Nature of the assay: Cytotoxicity against human KB-3-1 cells assessed as inhibition of cell proliferation incubated for 72 hrs by MTT assay. As to conditions: KB 3-1, 72 h. The method in brief:
as §2

The test system of the next assay is KB-V1. Briefly: Cytotoxicity against human KB-V1 cells assessed as inhibition of cell proliferation incubated for 72 hrs by MTT assay. The conditions noted are these: KB-V1, 72 h. The procedure, abridged:
as §2
For orientation: Formazan colour is commonly taken as a measure of viable cells.

In a further assay the test system is A2780. Nature of the assay: Cytotoxicity against human A2780 cells assessed as inhibition of cell proliferation incubated for 72 hrs by MTT assay. The conditions noted are these: A2780, 72 h. The procedure, abridged:
as §2

A short description of assay [5]: Cytotoxicity against human A2780adr cells assessed as inhibition of cell proliferation incubated for 72 hrs by MTT assay. The conditions noted are these: A2780 ADR. The method in brief: as §2

As to `C/C(=N\NC(=S)Nc1ccccc1C(F)(F)F)c1ccccn1`, the IC50 was 0.033 µM in the assay with MES-SA [1] (read-out: IC50), 0.0324 µM in the assay on MES-SA [1] (read-out: pIC50 (converted)), 0.161 µM in the assay with MES-SA/Dx5 [2] (read-out: IC50) and 0.141 µM with MES-SA/Dx5 [2] (read-out: pIC50 (converted)).
On to `Oc1ccccc1/C=N/NC(=S)Nc1cccc(C(F)(F)F)c1`, for which the IC50 in the assay with MES-SA [1] (read-out: IC50) worked out at 5.07 µM; with MES-SA/Dx5 [2] (read-out: IC50), 4.08 µM.
In the case of `CCc1ccc(/C=N/NC(=S)Nc2ccc([N+](=O)[O-])cc2)nc1`, the IC50 is 10.9 µM with MES-SA [3] (read-out: IC50); 10.7 µM in the assay on MES-SA [3] (read-out: pIC50 (converted)); 8.02 µM with MES-SA/Dx5 [4] (read-out: IC50); 8.13 µM in the assay with MES-SA/Dx5 [4] (read-out: pIC50 (converted)); 10.5 µM in the assay with MES-SA [1] (read-out: IC50); 11.1 µM in the assay with MES-SA/Dx5 [2] (read-out: IC50). Moreover, the IC50 in the assay with KB 3-1 (read-out: IC50) is 8.03 µM; in the assay with KB 3-1 (read-out: pIC50 (converted)), 7.94 µM; in the assay with KB-V1 (read-out: IC50), 8.93 µM; with KB-V1 (read-out: pIC50 (converted)), 8.91 µM.
Consider `O=[N+]([O-])c1ccc(NC(=S)N/N=C/c2ccccn2)cc1`, for which the IC50 is 2.7 µM with MES-SA [3] (read-out: IC50); 2.57 µM in the assay with MES-SA [3] (read-out: pIC50 (converted)); 1.83 µM with MES-SA/Dx5 [4] (read-out: IC50); 1.78 µM in the assay with MES-SA/Dx5 [4] (read-out: pIC50 (converted)); 2.74 µM in the assay on MES-SA [1] (read-out: IC50); 2.69 µM in the assay on MES-SA [1] (read-out: pIC50 (converted)). Moreover, the IC50 in the assay with MES-SA/Dx5 [2] (read-out: IC50) is 2.74 µM; with MES-SA/Dx5 [2] (read-out: pIC50 (converted)), 2.75 µM; with KB 3-1 (read-out: IC50), 1.05 µM; in the assay on KB 3-1 (read-out: pIC50 (converted)) it was 1.02 µM; in the assay with KB-V1 (read-out: IC50), 1.99 µM; in the assay on KB-V1 (read-out: pIC50 (converted)), 1.78 µM. For the same molecule, the IC50 in the assay with A2780 (read-out: IC50) is 0.67 µM; in the assay with A2780 (read-out: pIC50 (converted)), 0.617 µM; in assay [5] (read-out: IC50), 1.37 µM; in assay [5] (read-out: pIC50 (converted)) it was 1.35 µM.
As for `C/C(=N\Nc1ccccn1)c1ccccn1`, the IC50 is 0.102 µM with MES-SA [1] (read-out: IC50), 0.0776 µM in the assay with MES-SA [1] (read-out: pIC50 (converted)), 0.059 µM in the assay with MES-SA/Dx5 [2] (read-out: IC50) and 0.0589 µM in the assay with MES-SA/Dx5 [2] (read-out: pIC50 (converted)).
Regarding `O=[N+]([O-])c1ccc(O)c(/C=N/NC(=S)Nc2ccccc2C(F)(F)F)c1`, the IC50 with MES-SA [1] (read-out: IC50) stood at 21.1 µM; in the assay on MES-SA/Dx5 [2] (read-out: IC50) it was 13.9 µM.
With `COc1cc(N/N=C/c2ccccn2)ncn1`, the IC50 with MES-SA [3] (read-out: IC50) is 2.82 µM; in the assay on MES-SA/Dx5 [4] (read-out: IC50), 2.49 µM; in the assay on MES-SA [1] (read-out: IC50), 2.45 µM; with MES-SA [1] (read-out: pIC50 (converted)) it was 2.34 µM; in the assay on MES-SA/Dx5 [2] (read-out: IC50) it was 2.71 µM; in the assay on MES-SA/Dx5 [2] (read-out: pIC50 (converted)), 2.57 µM. The IC50 in the assay on KB 3-1 (read-out: IC50) was 1.95 µM; in the assay with KB 3-1 (read-out: pIC50 (converted)), 1.91 µM; in the assay with KB-V1 (read-out: IC50), 2.83 µM; in the assay with KB-V1 (read-out: pIC50 (converted)), 2.82 µM; in the assay on A2780 (read-out: IC50) it was 1.73 µM; with A2780 (read-out: pIC50 (converted)) it was 1.74 µM. For the same molecule, the IC50 in assay [5] (read-out: IC50) and in assay [5] (read-out: pIC50 (converted)) was 1.95 µM throughout.
In the case of `CCc1ccc(/C=N/NC(=S)Nc2ccc(OC)cc2)nc1`, the IC50 in the assay with MES-SA [3] (read-out: IC50) is 0.42 µM; with MES-SA [3] (read-out: pIC50 (converted)) it was 0.417 µM; in the assay with MES-SA/Dx5 [4] (read-out: IC50), 0.072 µM; in the assay on MES-SA/Dx5 [4] (read-out: pIC50 (converted)) it was 0.0631 µM; with MES-SA [1] (read-out: IC50), 0.096 µM; in the assay with MES-SA/Dx5 [2] (read-out: IC50), 0.056 µM.
As for `O=[N+]([O-])c1ccc(O)c(/C=N/Nc2nc3ccccc3s2)c1`, the IC50 with MES-SA [1] (read-out: IC50) is 4.07 µM; in the assay on MES-SA [1] (read-out: pIC50 (converted)), 3.8 µM; in the assay on MES-SA/Dx5 [2] (read-out: IC50), 1.99 µM; with MES-SA/Dx5 [2] (read-out: pIC50 (converted)) it was 1.86 µM.
As for `COc1ccc(NC(=S)N/N=C/c2ccccc2O)cc1`, the IC50 in the assay on MES-SA [3] (read-out: IC50) was 3.91 µM; in the assay on MES-SA [3] (read-out: pIC50 (converted)), 3.8 µM; in the assay with MES-SA/Dx5 [4] (read-out: IC50), 3.5 µM; with MES-SA/Dx5 [4] (read-out: pIC50 (converted)), 3.47 µM; in the assay with MES-SA [1] (read-out: IC50), 2.67 µM; in the assay on MES-SA/Dx5 [2] (read-out: IC50) it was 1.85 µM. Moreover, the IC50 in the assay on KB 3-1 (read-out: IC50) was 5.02 µM; with KB 3-1 (read-out: pIC50 (converted)) it was 5.01 µM; in the assay with KB-V1 (read-out: IC50), 4.87 µM; in the assay on KB-V1 (read-out: pIC50 (converted)) it was 5.01 µM; in the assay on A2780 (read-out: IC50), 5.47 µM; in the assay with A2780 (read-out: pIC50 (converted)) it was 5.37 µM. Also, the IC50 was 6.95 µM in assay [5] (read-out: IC50) and 6.92 µM in assay [5] (read-out: pIC50 (converted)).
Take `FC(F)(F)c1ccccc1NC(=S)N/N=C/c1ccccn1`: the IC50 in the assay on MES-SA [1] (read-out: IC50) was 0.13 µM; with MES-SA [1] (read-out: pIC50 (converted)), 0.12 µM; in the assay with MES-SA/Dx5 [2] (read-out: IC50), 0.16 µM; with MES-SA/Dx5 [2] (read-out: pIC50 (converted)), 0.138 µM.
As for `C/C(=N\NC(=S)Nc1cccc(C(F)(F)F)c1)c1ccccn1`, the IC50 is 9.59 µM with MES-SA [1] (read-out: IC50), 9.55 µM in the assay on MES-SA [1] (read-out: pIC50 (converted)), 11.7 µM in the assay with MES-SA/Dx5 [2] (read-out: IC50) and 11.7 µM in the assay with MES-SA/Dx5 [2] (read-out: pIC50 (converted)).
As for `S=C(N/N=C/c1ccccn1)Nc1ccccc1`, the IC50 with MES-SA [1] (read-out: IC50) was 0.72 µM; with MES-SA [1] (read-out: pIC50 (converted)), 0.692 µM; in the assay on MES-SA/Dx5 [2] (read-out: IC50), 0.58 µM; in the assay on MES-SA/Dx5 [2] (read-out: pIC50 (converted)), 0.562 µM.
Consider `Cc1cc(/C=N/Nc2ccccn2)nc2ccccc12`, for which the IC50 is 0.56 µM in the assay on MES-SA [1] (read-out: IC50), 0.537 µM in the assay on MES-SA [1] (read-out: pIC50 (converted)), 0.4 µM in the assay with MES-SA/Dx5 [2] (read-out: IC50) and 0.398 µM in the assay with MES-SA/Dx5 [2] (read-out: pIC50 (converted)).
`FC(F)(F)c1cccc(NC(=S)N/N=C/c2ccccn2)c1`: the IC50 with MES-SA [1] (read-out: IC50) is 0.85 µM; with MES-SA [1] (read-out: pIC50 (converted)) it was 0.832 µM; in the assay with MES-SA/Dx5 [2] (read-out: IC50), 0.72 µM; in the assay with MES-SA/Dx5 [2] (read-out: pIC50 (converted)), 0.692 µM.

(Values after ChEMBL document CHEMBL4715714, “Design, synthesis and biological evaluation of thiosemicarbazones, hydrazinobenzothiazoles and arylhydrazones as anticancer agents with a potential to overcome multidrug resistance” (Eur J Med Chem, 2016).)
